Reference: ChEMBL document CHEMBL4184325, “Discovery of 4,7-Diamino-5-(4-phenoxyphenyl)-6-methylene-pyrimido[5,4- b]pyrrolizines as Novel Bruton's Tyrosine Kinase Inhibitors” (J Med Chem, 2018)

How the values were obtained:
TMD8 [1] = assay: Induction of apoptosis in human TMD8 cells after 72 hrs by Annexin-FITC/propidium iodide staining-based flow cytometric method; format: functional, cell-based
Rattus norvegicus [2] = assay: Oral bioavailability in rat at 3 mg/kg; format: ADME, organism-based; details: in vivo
How it was run: (§1)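 Rats were given compound at 1 mg/kg iv or 3 mg/kg po. Vehicle was DMSO, Tween 80 and normal saline. Values are the average of three determinations.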

[3] = Tmax in rat at 3 mg/kg, po; format: ADME, organism-based; details: in vivo; how it was run: as §1
[4] = Drug metabolism in rat liver microsomes assessed as (S)-4-(4-(4,7-diamino-6-methylene-7,8-dihydro-6H-pyrimido[5,4-b]pyrrolizin-5-yl)phenoxy)phenol formation after 3 hrs; format: ADME, microsome
[5] = Drug metabolism in human liver microsomes assessed as (S,E)-N-(4-amino-6-methylene-5-(4-phenoxyphenyl)-7,8-dihydro-6H-pyrimido[5,4-b]pyrrolizin-7-yl)-3-hydroxyacrylamide formation after 3 hrs; format: ADME, microsome
[6] = target: Tyrosine-protein kinase Blk (Homo sapiens, UniProt P51451); assay: Inhibition of recombinant human BLK using Poly(Glu, Tyr) 4:1 as substrate after 1 hr by ELISA
Sequence of Tyrosine-protein kinase Blk (P51451 whole entry): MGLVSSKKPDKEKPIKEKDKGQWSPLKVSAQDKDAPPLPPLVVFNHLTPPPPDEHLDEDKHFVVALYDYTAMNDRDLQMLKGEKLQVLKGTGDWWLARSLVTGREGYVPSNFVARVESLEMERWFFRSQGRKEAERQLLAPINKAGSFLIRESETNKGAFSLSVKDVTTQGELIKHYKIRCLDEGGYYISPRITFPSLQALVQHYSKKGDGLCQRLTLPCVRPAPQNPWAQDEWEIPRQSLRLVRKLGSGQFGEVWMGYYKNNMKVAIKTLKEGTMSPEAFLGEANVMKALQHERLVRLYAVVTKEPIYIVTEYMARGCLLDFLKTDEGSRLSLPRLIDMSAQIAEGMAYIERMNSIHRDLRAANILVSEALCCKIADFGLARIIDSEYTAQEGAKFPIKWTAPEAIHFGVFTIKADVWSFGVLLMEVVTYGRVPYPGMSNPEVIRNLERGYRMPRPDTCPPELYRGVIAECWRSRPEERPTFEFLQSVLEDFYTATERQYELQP
How it was run: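 Purchased active kinase incubated with compound on wells precoated with 20 µg/mL poly(Glu,Tyr) 4:1, in 50 mM HEPES pH 7.4, 20 mM MgCl2, 0.1 mM MnCl2, 0.2 mM Na3VO4, 1 mM DTT, 5 µM ATP, 37 °C, 1 h. Phosphotyrosine detected with PY99 antibody, HRP secondary, OPD, A492. IC50 as mean of duplicates.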

TMD8 [7] = assay: Antiproliferative activity against human TMD8 cells after 72 hrs by MTT assay; format: functional, cell-based; details: TMD8, 72 h
How it was run: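 Cells grown in RPMI-1640 with FBS at 37 °C, 5% CO2. Seeded and grown 2 h, then treated with various concentrations in PBS solution, each in triplicate, and cultured a further 72 h. Viability read by MTT. IC50 from the Logit method, given as mean ± SD of three independent determinations.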

Mus musculus = assay: Toxicity in CB17 SCID nude mouse xenografted with human TMD8 cells assessed as change in body weight at 5 mg/kg, po qd administered for 13 consecutive days measured during compound dosing; format: organism-based; details: in vivo
How it was run: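 Female CB-17 SCID mice, 4-5 weeks old, were inoculated subcutaneously in the right axilla with about 2×10^6 TMD8 cells. At ~100-200 mm³ they were randomized (n = 6/group) and dosed orally once daily: vehicle for 13 days, 5 mg/kg/day for 13 days, 15 mg/kg/day for 17 days.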

[8] = Drug metabolism in mouse liver microsomes assessed as (S,E)-N-(4-amino-6-methylene-5-(4-phenoxyphenyl)-7,8-dihydro-6H-pyrimido[5,4-b]pyrrolizin-7-yl)-3-hydroxyacrylamide formation after 3 hrs; format: ADME, microsome
[9] = Drug metabolism in mouse liver microsomes assessed as (S)-N-(4-amino-5-(4-(4-hydroxyphenoxy)phenyl)-6-methylene-7,8-dihydro-6H-pyrimido[5,4-b]pyrrolizin-7-yl)acrylamide formation after 3 hrs; format: ADME, microsome
[10] = target: Proto-oncogene tyrosine-protein kinase receptor Ret (Homo sapiens, UniProt P07949); assay: Inhibition of recombinant human RET using Poly(Glu, Tyr) 4:1 as substrate after 1 hr by ELISA
Sequence of Proto-oncogene tyrosine-protein kinase receptor Ret (P07949 whole entry): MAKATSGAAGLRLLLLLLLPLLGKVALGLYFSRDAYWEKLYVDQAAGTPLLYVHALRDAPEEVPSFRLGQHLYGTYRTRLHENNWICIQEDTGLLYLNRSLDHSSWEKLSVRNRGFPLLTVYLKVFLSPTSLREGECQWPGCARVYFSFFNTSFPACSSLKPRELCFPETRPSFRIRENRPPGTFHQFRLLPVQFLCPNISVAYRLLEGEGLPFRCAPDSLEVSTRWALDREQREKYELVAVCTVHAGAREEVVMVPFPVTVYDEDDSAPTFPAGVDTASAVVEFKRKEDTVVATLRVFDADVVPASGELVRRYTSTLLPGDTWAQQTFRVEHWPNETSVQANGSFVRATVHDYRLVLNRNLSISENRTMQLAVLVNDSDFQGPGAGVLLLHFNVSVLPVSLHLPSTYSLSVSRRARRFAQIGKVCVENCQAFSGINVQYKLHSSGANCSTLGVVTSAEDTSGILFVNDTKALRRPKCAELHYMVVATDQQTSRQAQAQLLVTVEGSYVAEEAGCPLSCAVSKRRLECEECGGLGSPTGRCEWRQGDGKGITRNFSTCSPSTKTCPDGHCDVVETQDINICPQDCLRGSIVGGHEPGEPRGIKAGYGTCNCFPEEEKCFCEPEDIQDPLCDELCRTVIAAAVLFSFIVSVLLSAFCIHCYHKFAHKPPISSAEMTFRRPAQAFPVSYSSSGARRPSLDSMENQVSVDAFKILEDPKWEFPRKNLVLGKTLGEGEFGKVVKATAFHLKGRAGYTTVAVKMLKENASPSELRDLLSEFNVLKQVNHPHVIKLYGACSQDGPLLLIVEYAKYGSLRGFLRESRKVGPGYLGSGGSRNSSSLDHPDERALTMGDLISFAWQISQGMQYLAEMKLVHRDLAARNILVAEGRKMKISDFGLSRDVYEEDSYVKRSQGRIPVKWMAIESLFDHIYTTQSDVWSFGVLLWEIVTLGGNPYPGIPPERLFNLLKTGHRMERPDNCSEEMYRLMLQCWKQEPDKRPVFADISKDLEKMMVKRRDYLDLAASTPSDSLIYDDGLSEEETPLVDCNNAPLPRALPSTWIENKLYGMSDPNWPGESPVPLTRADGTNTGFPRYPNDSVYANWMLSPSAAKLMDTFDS

TMD8 [11] = assay: Cell cycle arrest in human TMD8 cells assessed as accumulation at G1 phase at 100 nM after 48 hrs by propidium iodide staining-based flow cytometric method (reference value: 51.33%); format: functional
TMD8 [12] = assay: Induction of apoptosis in human TMD8 cells assessed as early apoptotic cells at 1000 nM after 72 hrs by Annexin-FITC/propidium iodide staining-based flow cytometric method (reference value: 7.98%); format: functional
TMD8 [13] = assay: Cell cycle arrest in human TMD8 cells assessed as accumulation at S phase at 100 nM after 48 hrs by propidium iodide staining-based flow cytometric method (reference value: 34.15%); format: functional
[14] = Drug metabolism in rat liver microsomes assessed as N-((S)-4-amino-6-methylene-5-(4-phenoxyphenyl)-7,8-dihydro-6H-pyrimido[5,4-b]pyrrolizin-7-yl)-2,3-dihydroxypropanamide formation after 3 hrs; format: ADME, microsome
TMD8 [15] = assay: Cell cycle arrest in human TMD8 cells assessed as accumulation at G1 phase after 48 hrs by propidium iodide staining-based flow cytometric method; format: functional
[16] = Drug metabolism in rat liver microsomes assessed as (S)-N-(4-amino-5-(4-hydroxyphenyl)-6-methylene-7,8-dihydro-6H-pyrimido[5,4-b]pyrrolizin-7-yl)acrylamide formation after 3 hrs; format: ADME, microsome
TMD8 [17] = assay: Cell cycle arrest in human TMD8 cells assessed as accumulation at S phase at 1 nM after 48 hrs by propidium iodide staining-based flow cytometric method (reference value: 34.15%); format: functional
Rattus norvegicus [18] = assay: Half life in rat at 1 mg/kg, iv; format: ADME, organism-based; details: in vivo
How it was run: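 Rats given 1 mg/kg intravenously; vehicle DMSO, Tween 80, normal saline; values are the average of three determinations.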

TMD8 [19] = assay: Induction of apoptosis in human TMD8 cells assessed as early apoptotic cells at 10 nM after 72 hrs by Annexin-FITC/propidium iodide staining-based flow cytometric method (reference value: 7.98%); format: functional
[20] = target: Receptor tyrosine-protein kinase erbB-4 (Homo sapiens, UniProt Q15303); assay: Inhibition of recombinant human ErbB4 using Poly(Glu, Tyr) 4:1 as substrate after 1 hr by ELISA
How it was run: (§2)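 Kinase activity was measured by ELISA on wells precoated with 20 µg/mL poly(Glu,Tyr) 4:1. Enzyme was incubated with compound in 50 mM HEPES pH 7.4, 20 mM MgCl2, 0.1 mM MnCl2, 0.2 mM Na3VO4, 1 mM DTT with 5 µM ATP at 37 °C for 1 h. Phosphotyrosine was detected with PY99 antibody, HRP secondary and OPD, read at A492. IC50 is the mean of duplicates.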

TMD8 [21] = assay: Cell cycle arrest in human TMD8 cells assessed as accumulation at G2 phase at 1 nM after 48 hrs by propidium iodide staining-based flow cytometric method (reference value: 14.53%); format: functional
TMD8 [22] = assay: Cell cycle arrest in human TMD8 cells assessed as accumulation at G2 phase at 100 nM after 48 hrs by propidium iodide staining-based flow cytometric method (reference value: 14.53%); format: functional
[23] = target: Epidermal growth factor receptor (Homo sapiens, UniProt P00533); assay: Inhibition of recombinant human EGFR using Poly(Glu, Tyr) 4:1 as substrate after 1 hr by ELISA; how it was run: as §2
Sequence of Epidermal growth factor receptor (P00533 whole entry): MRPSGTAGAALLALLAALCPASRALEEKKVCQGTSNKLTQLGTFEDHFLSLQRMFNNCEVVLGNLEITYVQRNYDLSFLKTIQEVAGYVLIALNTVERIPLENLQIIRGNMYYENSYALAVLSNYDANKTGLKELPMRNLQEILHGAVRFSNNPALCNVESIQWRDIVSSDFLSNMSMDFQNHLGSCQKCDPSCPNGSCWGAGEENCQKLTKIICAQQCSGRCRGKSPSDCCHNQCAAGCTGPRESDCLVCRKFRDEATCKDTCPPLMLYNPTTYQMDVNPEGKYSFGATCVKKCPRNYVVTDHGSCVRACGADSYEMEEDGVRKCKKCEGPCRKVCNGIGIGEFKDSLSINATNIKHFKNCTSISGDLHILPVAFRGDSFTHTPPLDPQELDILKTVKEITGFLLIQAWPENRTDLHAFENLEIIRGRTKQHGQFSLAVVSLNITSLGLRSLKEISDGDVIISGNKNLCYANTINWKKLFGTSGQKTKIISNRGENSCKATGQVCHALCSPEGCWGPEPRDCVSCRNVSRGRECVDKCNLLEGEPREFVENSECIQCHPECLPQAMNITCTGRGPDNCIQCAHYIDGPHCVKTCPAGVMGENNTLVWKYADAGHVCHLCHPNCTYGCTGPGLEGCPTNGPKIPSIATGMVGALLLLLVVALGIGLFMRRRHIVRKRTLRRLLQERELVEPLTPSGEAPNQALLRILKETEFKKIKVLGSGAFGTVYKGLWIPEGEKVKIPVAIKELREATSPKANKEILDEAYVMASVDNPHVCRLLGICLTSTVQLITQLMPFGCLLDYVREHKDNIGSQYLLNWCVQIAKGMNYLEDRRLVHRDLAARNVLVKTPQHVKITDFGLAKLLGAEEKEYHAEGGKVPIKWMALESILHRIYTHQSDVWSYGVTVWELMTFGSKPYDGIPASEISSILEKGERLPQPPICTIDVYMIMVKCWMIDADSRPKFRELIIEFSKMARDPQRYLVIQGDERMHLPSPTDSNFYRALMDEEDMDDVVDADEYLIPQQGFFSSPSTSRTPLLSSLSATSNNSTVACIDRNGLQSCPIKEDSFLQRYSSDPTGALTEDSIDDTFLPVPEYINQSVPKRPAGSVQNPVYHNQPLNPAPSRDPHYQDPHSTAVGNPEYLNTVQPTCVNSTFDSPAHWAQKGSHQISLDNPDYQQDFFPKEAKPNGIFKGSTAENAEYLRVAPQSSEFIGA

[24] = target: Platelet-derived growth factor receptor beta (Homo sapiens, UniProt P09619); assay: Inhibition of recombinant human PDGFR-beta using Poly(Glu, Tyr) 4:1 as substrate after 1 hr by ELISA
Sequence of Platelet-derived growth factor receptor beta (P09619 whole entry): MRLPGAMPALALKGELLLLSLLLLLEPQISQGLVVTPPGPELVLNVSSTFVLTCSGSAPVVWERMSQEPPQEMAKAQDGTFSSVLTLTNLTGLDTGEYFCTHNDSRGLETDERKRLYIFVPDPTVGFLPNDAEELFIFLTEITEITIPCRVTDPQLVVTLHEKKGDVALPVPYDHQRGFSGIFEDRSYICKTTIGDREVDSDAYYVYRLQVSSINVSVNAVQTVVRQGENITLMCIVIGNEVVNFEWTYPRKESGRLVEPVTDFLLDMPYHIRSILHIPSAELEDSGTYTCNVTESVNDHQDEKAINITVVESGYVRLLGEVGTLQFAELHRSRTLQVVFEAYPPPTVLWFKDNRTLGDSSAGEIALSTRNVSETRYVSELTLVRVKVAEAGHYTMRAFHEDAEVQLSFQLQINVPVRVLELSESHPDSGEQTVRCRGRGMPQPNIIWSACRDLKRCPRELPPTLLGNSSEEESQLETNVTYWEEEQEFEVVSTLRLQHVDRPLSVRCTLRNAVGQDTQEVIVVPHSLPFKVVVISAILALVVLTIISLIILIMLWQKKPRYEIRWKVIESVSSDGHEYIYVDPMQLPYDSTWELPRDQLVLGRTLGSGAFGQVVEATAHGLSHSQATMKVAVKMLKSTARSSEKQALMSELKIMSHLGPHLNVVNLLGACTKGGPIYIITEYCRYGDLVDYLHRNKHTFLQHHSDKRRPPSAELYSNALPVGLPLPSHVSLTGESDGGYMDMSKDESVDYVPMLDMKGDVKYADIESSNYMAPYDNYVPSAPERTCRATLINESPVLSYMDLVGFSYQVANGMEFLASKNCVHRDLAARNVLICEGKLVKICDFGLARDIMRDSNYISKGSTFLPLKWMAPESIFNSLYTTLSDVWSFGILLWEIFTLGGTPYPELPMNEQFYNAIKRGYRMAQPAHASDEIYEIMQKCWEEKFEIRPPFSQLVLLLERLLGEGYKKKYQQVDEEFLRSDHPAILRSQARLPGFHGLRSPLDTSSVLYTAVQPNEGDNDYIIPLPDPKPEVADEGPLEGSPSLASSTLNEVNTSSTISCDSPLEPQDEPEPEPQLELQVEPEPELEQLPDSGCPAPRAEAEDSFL

[25] = Drug metabolism in mouse liver microsomes assessed as N-((S)-4-amino-6-methylene-5-(4-phenoxyphenyl)-7,8-dihydro-6H-pyrimido[5,4-b]pyrrolizin-7-yl)-2,3-dihydroxypropanamide formation after 3 hrs; format: ADME, microsome
[26] = target: Tyrosine-protein kinase BTK (Homo sapiens, UniProt Q06187); assay: Inhibition of BTK autophosphorylation at Y223 in human TMD8 cells after 4 hrs by Western blot method
Sequence of Tyrosine-protein kinase BTK (Q06187 whole entry): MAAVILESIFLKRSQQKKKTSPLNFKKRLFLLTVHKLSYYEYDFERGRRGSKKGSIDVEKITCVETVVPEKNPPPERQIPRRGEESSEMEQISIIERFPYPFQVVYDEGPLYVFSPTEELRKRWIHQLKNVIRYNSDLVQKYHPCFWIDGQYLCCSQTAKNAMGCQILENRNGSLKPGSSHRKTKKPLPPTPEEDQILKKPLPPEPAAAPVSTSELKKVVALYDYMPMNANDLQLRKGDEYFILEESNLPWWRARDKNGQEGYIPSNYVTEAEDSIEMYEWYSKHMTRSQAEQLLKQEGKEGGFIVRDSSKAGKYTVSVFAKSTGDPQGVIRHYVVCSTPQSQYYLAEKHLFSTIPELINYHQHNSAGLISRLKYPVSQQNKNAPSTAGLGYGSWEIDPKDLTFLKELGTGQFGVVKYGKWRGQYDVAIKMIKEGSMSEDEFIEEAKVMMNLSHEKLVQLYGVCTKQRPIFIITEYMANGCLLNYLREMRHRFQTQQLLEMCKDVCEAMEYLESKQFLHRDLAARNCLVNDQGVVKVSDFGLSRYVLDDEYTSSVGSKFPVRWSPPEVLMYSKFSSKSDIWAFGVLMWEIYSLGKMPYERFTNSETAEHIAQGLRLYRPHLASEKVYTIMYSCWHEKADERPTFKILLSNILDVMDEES

TMD8 [27] = assay: Induction of apoptosis in human TMD8 cells assessed as late apoptotic cells at 100 nM after 72 hrs by Annexin-FITC/propidium iodide staining-based flow cytometric method (reference value: 3.2%); format: functional

In the case of C=CC(=O)N[C@@H]1Cn2c(c(-c3ccc(Oc4ccccc4)cc3)c3c(N)ncnc32)C1=C, the Activity (TMD8 [1]) is reported as “Dose-dependent effect”, the F (Rattus norvegicus [2]) is reported as 18.3% and the Tmax [3] is reported as 15 min. The Drug metabolism [4] was “Metabolite_Detected”, the Drug metabolism [5] was “Metabolite_Detected” and the IC50 [6] was 0.2 nM. The IC50 (TMD8 [7]) was 16 nM, the Activity (Mus musculus) was “Non-Toxic” and the Drug metabolism [8] was “Metabolite_Detected”. The Drug metabolism [9] was “Metabolite_Detected”, the IC50 [10] was 20.3 nM and the Activity (TMD8 [11]) was 77.17%. For the same compound, the Activity (TMD8 [12]) was 51.1%, the Activity (TMD8 [13]) was 12.79% and the Drug metabolism [14] was “Metabolite_Detected”. For the same compound, the Activity (TMD8 [15]) was “Dose-dependent effect”, the Drug metabolism [16] was “Metabolite_Detected” and the Activity (TMD8 [17]) was 25.22%. The t1/2 (Rattus norvegicus [18]) was 34.2 min, the Activity (TMD8 [19]) was 27.6% and the IC50 [20] was 0.6 nM. For the same compound, the Activity (TMD8 [21]) was 17.32%, the Activity (TMD8 [22]) was 10.04% and the IC50 [23] was 1.3 nM. For the same compound, the IC50 [24] was 215 nM, the Drug metabolism [25] was “Metabolite_Detected” and the IC50 [26] was less than 10 nM. The Activity (TMD8 [27]) was 14.8%.
